How the values were obtained:
[1] = target: T1, Polyunsaturated fatty acid 5-lipoxygenase (Rattus norvegicus) (UniProt P12527); assay: Percent inhibition of rat neutrophil 5- Lipoxygenase (5-LO) at 100 uM
T1 sequence (whole entry): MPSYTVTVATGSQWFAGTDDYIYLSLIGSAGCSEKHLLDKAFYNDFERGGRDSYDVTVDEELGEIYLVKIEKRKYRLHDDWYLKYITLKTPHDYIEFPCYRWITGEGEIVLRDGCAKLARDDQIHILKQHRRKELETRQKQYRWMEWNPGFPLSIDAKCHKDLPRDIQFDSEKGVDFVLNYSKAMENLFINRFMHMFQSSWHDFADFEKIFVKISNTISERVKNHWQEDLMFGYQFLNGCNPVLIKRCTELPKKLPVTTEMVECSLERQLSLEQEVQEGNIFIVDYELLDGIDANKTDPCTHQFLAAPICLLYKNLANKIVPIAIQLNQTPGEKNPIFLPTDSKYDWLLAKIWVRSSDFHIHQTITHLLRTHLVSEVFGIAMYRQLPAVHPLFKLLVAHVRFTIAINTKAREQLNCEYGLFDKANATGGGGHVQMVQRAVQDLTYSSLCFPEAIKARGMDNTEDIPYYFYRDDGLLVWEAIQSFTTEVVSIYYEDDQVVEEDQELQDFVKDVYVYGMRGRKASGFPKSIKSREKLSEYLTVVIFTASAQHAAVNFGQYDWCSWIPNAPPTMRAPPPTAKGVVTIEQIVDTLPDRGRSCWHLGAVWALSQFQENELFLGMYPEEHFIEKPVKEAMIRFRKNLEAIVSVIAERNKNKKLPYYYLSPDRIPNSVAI
Summary of the method: (§1)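 Approximately 2 × 10^6 glycogen-elicited rat neutrophils in buffer were incubated for 3 min with 4 μM [14C]arachidonic acid and 0.8 μM calcium ionophore A23187. Net 5-HETE was taken as the cell-containing control minus the buffer-only blank. […] Each assay was run in triplicate.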

Cavia porcellus [2] = species on record: Cavia porcellus; assay: Percent inhibition of LTC4-induced contraction in guinea pig parenchymal strip test, at a concentration of 30 uM; assay type: functional
Summary of the method: (§2)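 Guinea pig lung parenchymal strips were held in a tissue bath. Repeated 1 μM histamine challenges gave a control response used to normalize all later responses. Compounds were first checked at 30 μM alone for intrinsic activity. After preincubation (usually 5 min), strips were challenged with 0.2 nM LTC4. Inhibition of the contraction was scored, and 20% or less counted as ineffective.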

[3] = target: T1, Polyunsaturated fatty acid 5-lipoxygenase (Rattus norvegicus); assay: IC50 for inhibition of rat neutrophil 5-lipoxygenase (5-LO)
[4] = target: T2, Polyunsaturated fatty acid 5-lipoxygenase (Rattus norvegicus, UniProt P12527); assay: Inhibition of rat neutrophil 5- Lipoxygenase (5-LO); conditions: read-out: I50
T2 sequence (P12527 whole entry): T1 sequence (whole entry)
Summary of the method: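 Approximately 2 × 10^6 glycogen-elicited rat neutrophils in buffer were incubated for 3 min with 4 μM [14C]arachidonic acid and 0.8 μM calcium ionophore A23187. Net 5-HETE was taken as the cell-containing control minus the buffer-only blank. Each assay was run in triplicate.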

Cavia porcellus [5] = species on record: Cavia porcellus; assay: Percent inhibition of LTC4-induced contraction in guinea pig parenchymal strip test, at a concentration of 10 uM; assay type: functional; summary of the method: as §2
Cavia porcellus [6] = species on record: Cavia porcellus; assay: Percent inhibition of LTC4-induced contraction in guinea pig parenchymal strip test, at a concentration of 3.6 uM; assay type: functional; summary of the method: as §2
[7] = target: T2, Polyunsaturated fatty acid 5-lipoxygenase; assay: Inhibition of rat neutrophil 5- Lipoxygenase (5-LO),; conditions: read-out: I50; summary of the method: as §1
Cavia porcellus [8] = species on record: Cavia porcellus; assay: Percent inhibition of LTC4-induced contraction in guinea pig parenchymal strip test, at a concentration of 22 uM,; assay type: functional; summary of the method: as §2
Cavia porcellus [9] = species on record: Cavia porcellus; assay: Percent inhibition of LTC4-induced contraction in guinea pig parenchymal strip test, at a concentration of 15 uM; assay type: functional; summary of the method: as §2
Cavia porcellus [10] = species on record: Cavia porcellus; assay: Percent inhibition of LTC4-induced contraction in guinea pig parenchymal strip test, at a concentration of 8 uM; assay type: functional; summary of the method: as §2
Cavia porcellus [11] = species on record: Cavia porcellus; assay: Percent inhibition of LTC4-induced contraction in guinea pig parenchymal strip test, at a concentration of 12 uM; assay type: functional; summary of the method: as §2
Cavia porcellus [12] = species on record: Cavia porcellus; assay: Percent inhibition of LTC4-induced contraction in guinea pig parenchymal strip test, at a concentration of 20 uM; assay type: functional; summary of the method: as §2
Cavia porcellus [13] = species on record: Cavia porcellus; assay: Percent inhibition of LTC4-induced contraction in guinea pig parenchymal strip test, at a concentration of 100 uM; assay type: functional; summary of the method: as §2
Cavia porcellus [14] = species on record: Cavia porcellus; assay: Percent inhibition of LTC4-induced contraction in guinea pig parenchymal strip test, at a concentration of 9 uM; assay type: functional; summary of the method: as §2
Cavia porcellus [15] = species on record: Cavia porcellus; assay: Percent inhibition of LTC4-induced contraction in guinea pig parenchymal strip test, at a concentration of 19 uM; assay type: functional; summary of the method: as §2
Cavia porcellus [16] = species on record: Cavia porcellus; assay: Percent inhibition of LTC4-induced contraction in guinea pig parenchymal strip test, at a concentration of 40 uM; assay type: functional; summary of the method: as §2

SMILES	IC50 [3]	inhibition at 30 µM (Cavia porcellus [2])	further results
CCCCCC(O)c1cccc(O)c1 (centres undefined)			inhibition [1]: 43%
CCCC/C=C/c1ccc(OCc2cccc(C(=O)OC)c2)cc1	> 100 µM	26%	
CCCCCC(NC)c1cccc(OCc2ccccc2)c1 (centres undefined)	22 µM	50%	
CCCCCC(=O)c1cccc(OCc2cccc(C#N)c2)c1		-30%	IC50 [4]: 6 µM
CCCCC[C@H](O)/C=C/C=C\C/C=C\C/C=C\CCCC(=O)O [ICOMUCRET]			IC50 [4]: 1.45 µM
CCCCCC(O)c1cccc(COc2ccccc2)c1 (centres undefined)	6.7 µM	19%	
CCCCCC(O)c1cccc(OCc2ccc3ccccc3n2)c1 (centres undefined) [REV-5901]			inhibition at 3.6 µM (Cavia porcellus [6]): 50%
CCCCC(C)(C)C(O)c1cccc(OCc2cccc(C(=O)OC)c2)c1 (centres undefined)		0%	IC50 [4]: 2 µM
CCCCCC(OC1CCCCO1)c1cccc(OCc2cccc(C(=O)OC)c2)c1 (centres undefined)	23 µM	0%	
CCCCCC(O)c1cccc(OCc2cccc(C(=O)O)n2)c1 (centres undefined)		50%	IC50 [7]: 5 µM
CCCCCC(C)(O)c1cccc(OCc2ccccn2)c1 (centres undefined)			IC50 [4]: 0.43 µM; inhibition at 22 µM (Cavia porcellus [8]): 50%
CCCCCC(O)c1cccc(OCc2ccccn2)c1 (centres undefined)	0.5 µM	37%	
CCCCCC(O)c1cccc(OCc2cccc(C=O)c2)c1 (centres undefined)	4 µM		
CCCCC(O)c1cccc(OCc2ccccc2CO)c1 (centres undefined)			IC50 [4]: 4 µM; inhibition at 15 µM (Cavia porcellus [9]): 50%
CCCCCC(C)(O)c1cccc(OCc2ccc3ccccc3n2)c1 (centres undefined)			IC50 [4]: 0.13 µM; inhibition at 8 µM (Cavia porcellus [10]): 50%
CCCC/C=C\c1cccc(OCc2ccc3ccccc3n2)c1	> 10 µM		inhibition at 12 µM (Cavia porcellus [11]): 50%
CCCCCC(O)c1cccc(Oc2ccccc2)c1 (centres undefined)	1.2 µM	50%	
CCCCCC(O)c1cccc(OCc2ccccc2C(=O)O)c1 (centres undefined)	30 µM		inhibition at 20 µM (Cavia porcellus [12]): 50%
CCCCCC(O)c1cccc(OCc2ccccc2)c1 (centres undefined)	2.7 µM		inhibition at 100 µM (Cavia porcellus [13]): 10%
CCCCCC(=O)c1cccc(OCc2ccc3ccccc3n2)c1			IC50 [4]: 0.37 µM; inhibition at 20 µM (Cavia porcellus [12]): 50%

SMILES	IC50 [3]	inhibition at 30 µM (Cavia porcellus [2])	further results
CCCCCC(O)c1cccc(OCc2cccc(C(=O)OC)n2)c1 (centres undefined)			IC50 [4]: 1.9 µM
CCCCCC(O)c1cccc(OCc2ccccc2C(=O)OC)c1 (centres undefined)	0.6 µM	23%	
CCCCCC(O)c1cccc(OCc2cccc(C(F)(F)F)c2)c1 (centres undefined)		10%	IC50 [4]: 4 µM
CCCCCC(O)c1cccc(/C=C/c2ccccc2)c1 (centres undefined)	4.5 µM	12%	
CCCCCC(O)c1cccc(OCc2cccc(C(N)=O)c2)c1 (centres undefined)	2 µM		inhibition at 10 µM (Cavia porcellus [5]): 0%
CCCCCC(O)c1cccc(OCc2cccc(C(=O)O)c2)c1 (centres undefined)		30%	IC50 [7]: 20.5 µM
CCCCC(C)(C)C(=O)c1cccc(OCc2ccccc2)c1		11%	IC50 [7]: 7.5 µM
CCCCCC(O)c1cccc(OCc2ccc(OCC(=O)OC)cc2)c1 (centres undefined)	4.8 µM		
CCCCCC(O)c1cccc(OCc2ccc(C(=O)OC)cc2)c1 (centres undefined)	3.2 µM		inhibition at 10 µM (Cavia porcellus [5]): 0%
CCCCCC(=O)c1cccc(OCc2ccccc2)c1	2 µM		inhibition at 100 µM (Cavia porcellus [13]): 50%
CCCCCC(O)c1cccc(OCc2cccc(CC(=O)OC)c2)c1 (centres undefined)	5.8 µM	19%	
CCCCC(C)C(O)c1cccc(OCc2ccccc2)c1 (centres undefined)	3 µM	0%	
CCCCCC(O)c1cccc(OCc2cccc(C(=O)OC)c2)c1 (centres undefined)		20%	IC50 [7]: 1 µM
CCCCCC(O)c1cccc(OCc2cccc(CN)c2)c1 (centres undefined)	36 µM	0%	
CCCCCC(O)c1cccc(OCc2ccc3ccccc3c2)c1 (centres undefined)	5 µM	10%	
CCCCC(C)(C)C(C)(O)c1cccc(OCc2ccccc2)c1 (centres undefined)	2.4 µM	10%	
CCCC/C=C(/C)c1ccccc1OCc1cccc(C(=O)OC)c1	5 µM	7%	
CCCCC(OC1CCCCO1)c1cccc(OCc2ccccc2C(=O)OC)c1 (centres undefined)	14 µM		
CCCCCC(O)c1cccc(OCc2cccc(CC(=O)O)c2)c1 (centres undefined)	2.5 µM		inhibition at 40 µM (Cavia porcellus [16]): 50%

Now from value to compound, other results behind:

IC50 [3]	SMILES	inhibition at 30 µM (Cavia porcellus [2])	further results
2.5 µM	CCCCC(O)c1cccc(OCc2ccccc2C(=O)OC)c1 (centres undefined)	35%	
30 µM	CCCCCC(O)c1cccc(OCc2cccc(C#N)n2)c1 (centres undefined)		inhibition at 10 µM (Cavia porcellus [5]): 36%
5 µM	CCCCCC(OC(C)=O)c1cccc(OCc2cccc(C(=O)OC)c2)c1 (centres undefined)	5%	
1 µM	CCCCCC(C)(O)c1cccc(OCc2ccccc2)c1 (centres undefined)	10%	
3.2 µM	CCCCCC(O)c1ccccc1OCc1cccc(C(=O)OC)c1 (centres undefined)		inhibition at 20 µM (Cavia porcellus [12]): 50%
0.35 µM	CCCCCC(O)c1cccc(Oc2ccc3ccccc3n2)c1 (centres undefined)	26%	
17 µM	CCCCCC(O)c1cccc(OCc2cccc(C#N)c2)c1 (centres undefined)		inhibition at 10 µM (Cavia porcellus [5]): 3%
2.7 µM	CCCCCC(O)c1cccc(OCc2ccncc2)c1 (centres undefined)		inhibition at 100 µM (Cavia porcellus [13]): 50%
2.7 µM	CCCCCC(O)c1cccc(OCc2cccnc2)c1 (centres undefined)		inhibition at 9 µM (Cavia porcellus [14]): 50%
45 µM	CCCCCC(=O)c1cccc(/C=C\c2ccccc2)c1	-20%	
6.4 µM	CCCCCC(O)c1cccc(/C=C\c2ccccc2)c1 (centres undefined)	5%	
10 µM	CCCCCC(OC)c1cccc(OCc2cccc(C(=O)OC)c2)c1 (centres undefined)	22%	
> 100 µM	CCCCCC(=O)c1cccc(/C=C/c2ccccc2)c1	0%	
10 µM	CCCCC(O)c1cccc(OCc2ccccc2C(=O)O)c1 (centres undefined)		inhibition at 19 µM (Cavia porcellus [15]): 50%
21 µM	CCCCCC(O)c1cccc(OCc2ccc(C(=O)O)cc2)c1 (centres undefined)	22%	
2.5 µM	CCCCC(C)(C)C(O)c1cccc(OCc2ccccc2)c1 (centres undefined)		
0.6 µM	CCCCCC(=O)c1cccc(OCc2cccc(C(N)=O)c2)c1	5%	

Source: ChEMBL document CHEMBL1123859, “Substituted arylmethyl phenyl ethers. 1. A novel series of 5-lipoxygenase inhibitors and leukotriene antagonists” (J Med Chem, 1987)
